Active and inactive are the calls of the source. No cut-off for these calls is given here.

The test system of data set [1] is Trypanosoma brucei rhodesiense. Nature of the data set: Antitrypanosomal activity against Trypanosoma brucei rhodesiense STIB900 infected in NMRI mouse assessed as cured animal at 20 mg/kg, ip administered for 4 days. The class given is functional, organism-based. More on the design: dose 20 mg/kg. The procedure, abridged: (§1)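 Acute model in female NMRI mice infected with T. b. rhodesiense STIB900. Single daily doses given for four days, intraperitoneally or orally. Mice surviving 60 days post-infection without parasitaemia relapse counted as cured; result reported as cured/infected out of 4 mice per group, with mean survival in days.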

In data set [2] the test system is Trypanosoma brucei rhodesiense. The data set is described as follows: Antitrypanosomal activity against Trypanosoma brucei rhodesiense STIB900 infected in NMRI mouse assessed as mean survival days at 20 mg/kg, ip administered for 4 days. The class given is functional. The conditions noted are these: route intraperitoneal. In outline: (§2)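 Female NMRI mice, acute infection model with T. b. rhodesiense STIB900. Compound given as a single daily dose for four days, intraperitoneally or orally. Cure means survival to 60 days post-infection without parasitaemia relapse. Mean survival recorded in days.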

The subject of another data set is L6. The data set is described as follows: Cytotoxicity against rat L6 cells after 72 hrs by Alamar blue assay. Format: cell-based. The note with it: L6, 72 h. The procedure, abridged:
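Rat L6 myoblast cells; cytotoxic IC50 taken as the average of duplicate determinations.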
A general note: Resazurin is reduced to fluorescent resorufin, in cell work by metabolically active cells.

Data set [3] is described as follows: Selectivity index, ratio of IC50 for rat L6 cells to IC50 for chloroquine-resistant Plasmodium falciparum K1. The class given is toxicity, cell-based. The conditions noted are these: read-out: Ratio IC50. The procedure, abridged: (§3)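 SI = IC50 in rat L6 myoblasts / IC50 against the parasite (T. b. rhodesiense STIB900 or P. falciparum K1). Each IC50 is the average of duplicate determinations.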

Another data set deals with Plasmodium falciparum. The data set is described as follows: Antiplasmodial activity against chloroquine-resistant Plasmodium falciparum K1. The class given is functional, organism-based. In outline:
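Chloroquine-resistant K1 strain tested in vitro. IC50 is the average of duplicate determinations.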

Data set [4] in a line: Selectivity index, ratio of IC50 for rat L6 cells to IC50 for Trypanosoma brucei rhodesiense STIB900. Format: toxicity, cell-based. The note with it: read-out: Ratio IC50. In outline: as §3
Data set [5] deals with Trypanosoma brucei rhodesiense. The data set is described as follows: Antitrypanosomal activity against Trypanosoma brucei rhodesiense STIB900 after 72 hrs by Alamar blue assay. Format: functional, organism-based. The conditions noted are these: STIB900, 72 h.
Data set [6] relates to Trypanosoma brucei rhodesiense. Nature of the data set: Antitrypanosomal activity against Trypanosoma brucei rhodesiense STIB900 infected in NMRI mouse assessed as cured animal at 100 mg/kg, po administered for 4 days. The class given is functional, organism-based. More on the design: dose 100 mg/kg. In outline:
as §1

For data set [7], the system named is Trypanosoma brucei rhodesiense. The data set is described as follows: Antitrypanosomal activity against Trypanosoma brucei rhodesiense STIB900 infected in NMRI mouse assessed as cured animal at 25 mg/kg, po administered for 4 days. Format: functional, organism-based. On the set-up: dose 25 mg/kg. In outline: as §1
For data set [8], the system named is Trypanosoma brucei rhodesiense. The data set is described as follows: Antitrypanosomal activity against Trypanosoma brucei rhodesiense STIB900 infected in NMRI mouse assessed as mean survival days at 25 mg/kg, po administered for 4 days. Format: functional. The procedure, abridged:
as §2

In data set [9] the test system is Trypanosoma brucei rhodesiense. Nature of the data set: Antitrypanosomal activity against Trypanosoma brucei rhodesiense STIB900 infected in NMRI mouse assessed as mean survival days at 100 mg/kg, po administered for 4 days. Format: functional. The procedure, abridged:
as §2

For another data set, the system named is Leishmania donovani. Nature of the data set: Antileishmanial activity against amastigotes of Leishmania donovani MHOM/SD/62/IS-CL2D. Format: functional, organism-based. In outline:
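Axenic amastigotes of L. donovani MHOM/SD/62/IS-CL2D; IC50 taken as the average of at least two determinations.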

Data set [10] is described as follows: Selectivity index, ratio of IC50 for rat L6 cells to IC50 for amastigotes of Leishmania donovani. Format: toxicity, cell-based. The conditions noted are these: read-out: Ratio IC50. In outline:
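SI = IC50 in rat L6 myoblasts / IC50 against L. donovani MHOM/SD/62/IS-CL2D axenic amastigotes. The amastigote IC50 is the average of at least two determinations; the L6 IC50 is the average of duplicates.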

The test system of data set [11] is Trypanosoma brucei rhodesiense. The data set is described as follows: Antitrypanosomal activity against Trypanosoma brucei rhodesiense STIB900 infected in NMRI mouse assessed as cured animal at 5 mg/kg, ip administered for 4 days. The class given is functional, organism-based. On the set-up: dose 5 mg/kg. The procedure, abridged: as §1
The test system of data set [12] is Trypanosoma brucei rhodesiense. Nature of the data set: Antitrypanosomal activity against Trypanosoma brucei rhodesiense STIB900 infected in NMRI mouse assessed as mean survival days at 5 mg/kg, ip administered for 4 days. The conditions noted are these: route intraperitoneal. Format: functional. In outline: as §2
Data set [13] has as its system Trypanosoma brucei rhodesiense. Nature of the data set: Antitrypanosomal activity against Trypanosoma brucei rhodesiense STIB900 infected in NMRI mouse assessed as cured animal at 2 mg/kg, ip administered for 4 days. The class given is functional, organism-based. More on the design: dose 2 mg/kg. The procedure, abridged:
as §2

Data set [14] deals with Trypanosoma brucei rhodesiense. The data set is described as follows: Antitrypanosomal activity against Trypanosoma brucei rhodesiense STIB900 infected in NMRI mouse assessed as mean survival days at 2 mg/kg, ip administered for 4 days. Format: functional. The conditions noted are these: route intraperitoneal. The procedure, abridged: as §2

Usually IC50 stands for the concentration that inhibits the measured activity by half. The low end stands for greater potency, the high end for weaker potency. As for `N=C(N)c1cccc(COc2cccc(C(=N)N)c2)c1`, the result in [1] was inactive. Also, the MSD in data set [2] is 19.8 days. Also, the IC50 in the data set with L6 was 24 µM; with Plasmodium falciparum it was 121 nM; in data set [5] it was 97 nM. Moreover, the selectivity ratio worked out at 198 in data set [3] and 248 in [4].

As to `Cl.Cl.N/C(=N\O)c1cccc(COc2c(Br)cc(/C(N)=N/O)cc2Br)c1`, the outcome in data set [6] was Active. Besides, in [7], the outcome was inactive. Also, the values for the MSD in [8] and in data set [9] were 20.75 days and >60 days, respectively. The IC50 is 26.8 µM in the data set on L6, 61.1 µM with Leishmania donovani, 7560 nM in the data set with Plasmodium falciparum and 6890 nM in [5]. The selectivity ratio was < 1 in data set [10], 4 in data set [3] and 4 in [4].

On to `N=C(N)c1ccc(OCc2cccc(C(=N)N)c2)cc1`, for which the outcome in data set [1] was inactive. In data set [2], the MSD came out at 25.25 days. In addition, the results for the IC50 (in the data set with L6; in the data set with Plasmodium falciparum; in data set [5]) were 5.93 µM, 35 nM and 24 nM, respectively. Further, the selectivity ratio in data set [3] amounted to 168; in [4] it was 250.

Regarding `Cl.Cl.N=C(N)c1cccc(COc2ccc(C(=N)N)cc2[N+](=O)[O-])c1`, the outcome in data set [11] was inactive. The IC50 with L6 was 10.8 µM; in the data set with Leishmania donovani, 11.3 µM; in the data set on Plasmodium falciparum it was 18 nM; in data set [5], 34 nM. Further, the MSD in [12] worked out at 23.25 days. In addition, the selectivity ratio in data set [10] was < 1; in data set [3], 592; in data set [4], 324.

`N=C(N)c1cccc(COc2c(Cl)cc(C(=N)N)cc2Cl)c1`: the outcome in [11] was inactive. Besides, the IC50 in the data set on L6 is 0.57 µM; with Leishmania donovani, 6.51 µM; in the data set with Plasmodium falciparum, 185 nM; in [5] it was 10 nM. The MSD in data set [12] is 27.5 days. The selectivity ratio in [10] is < 1; in [3] it was 3; in data set [4], 57.

In the case of `COc1cc(C(=N)N)cc(OC)c1OCc1ccc(C(=N)N)cc1.Cl.Cl`, in data set [11], the outcome was inactive. Moreover, the IC50 in the data set on L6 was 209 µM; in the data set on Leishmania donovani, > 100 µM; in the data set with Plasmodium falciparum, 177 nM; in [5] it was 110 nM. The MSD in [12] was determined as 15 days. Further, the selectivity ratio in data set [10] was < 2; in data set [3], 1180; in [4], 1910.

Turning to `N=C(N)c1cccc(COc2ccc(C(=N)N)cc2Cl)c1`, the outcome in data set [11] was inactive. For the same compound, the IC50 with L6 stood at 13.9 µM; with Leishmania donovani it was 2.91 µM; in the data set with Plasmodium falciparum, 51 nM; in [5] it was 7 nM. In [12], the MSD was determined as 24.5 days. Moreover, the selectivity ratio in data set [10] was 5; in data set [3], 275; in data set [4], 1900.

`N=C(N)c1cccc(COc2c(Br)cc(C(=N)N)cc2Br)c1`: the outcome in data set [11] was inactive. Further, the IC50 in the data set on L6 worked out at 4.7 µM; in the data set on Leishmania donovani, 3.37 µM; with Plasmodium falciparum, 120 nM; in [5], 4 nM. For the same compound, the MSD in data set [12] was >35.25 days. Further, the selectivity ratio in data set [10] came to 1; in data set [3], 39; in data set [4], 1270.

Regarding `N=C(N)c1ccc(COc2ccc(C(=N)N)cc2Br)cc1`, in data set [11], the result was inactive. In addition, the IC50 in the data set on L6 was 4.99 µM; in the data set with Leishmania donovani, 2.02 µM; with Plasmodium falciparum, 4 nM; in data set [5] it was 16 nM. Moreover, the MSD in data set [12] worked out at 29 days. The values for the selectivity ratio in data set [10], in data set [3] and in data set [4] were 2, 1250 and 322, respectively.

Take `N=C(N)c1ccc(COc2c(Br)cc(C(=N)N)cc2Br)cc1`: the result in data set [11] was inactive. The IC50 in the data set on L6 was 21.5 µM; in the data set on Leishmania donovani it was 4.09 µM; in the data set with Plasmodium falciparum, 25 nM; in data set [5] it was 17 nM. Further, the MSD in data set [12] is 30 days. In addition, the values for the selectivity ratio in [10], in data set [3] and in data set [4] were 5, 849 and 1260, respectively.

As to `Cl.Cl.N/C(=N\O)c1ccc(COc2ccc(/C(N)=N/O)cc2)cc1`, the MSD in [8] is >31.7 days; in data set [9], >46.25 days. In addition, the IC50 is 8.28 µM in the data set on L6, > 100 µM in the data set on Leishmania donovani, 9490 nM in the data set with Plasmodium falciparum and > 238000 nM in data set [5]. Moreover, the selectivity ratio in data set [10], in data set [3] and in data set [4] was < 1 in each case.

For the compound `Nc1nc(N)nc(Nc2ccc([As]3SCC(CO)S3)cc2)n1` (centres undefined) [MELARSOPROL], the outcome in data set [13] was Active. For the same compound, in [14], the MSD is >60 days. In addition, the selectivity ratio in [4] is 1220.

As to `N=C(N)c1ccc(COc2c(Cl)cc(C(=N)N)cc2Cl)cc1`, in data set [11], the result was inactive. Further, the IC50 with L6 was 28.5 µM; with Leishmania donovani, 6.4 µM; with Plasmodium falciparum it was 14 nM; in data set [5], 24 nM. In addition, the MSD in [12] was 30.25 days. Moreover, the selectivity ratio stood at 4 in data set [10], 2020 in data set [3] and 1170 in data set [4].

These data come from ChEMBL document CHEMBL2417357, “Synthesis and antiprotozoal activities of benzyl phenyl ether diamidine derivatives” (Eur J Med Chem, 2013).
